≈ marks a conversion by molar mass, not a printed value.
Molecular target: DlRBL (Dicentrarchus labrax rhamnose-binding lectin) (Dicentrarchus labrax, UniProt A0A8P4K6Y8)
Assay: inhibition of hemagglutination of rabbit erythrocytes by purified lectin
Assay type: biochemical
Details: TBS pH 7.4, 5 mM CaCl2; 1% rabbit erythrocytes
In short: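 Purified lectin (250 μg/ml stock, dialysed in TBS) was serially 2-fold diluted in TBS with 0.1% gelatin. Inhibitor series of monosaccharides, disaccharides and yeast mannan were used at decreasing concentrations starting from 100 mM. Rabbit erythrocytes were washed three times in PBS and suspended at 1% in TBS-gelatin, then added in equal volume. Agglutination was scored after 1 h at 37°C.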

Minimum inhibitory concentration: 70.0 mM (≈ 12.6 mg/mL)
Compound: OC[C@H]1OC(O)[C@H](O)[C@@H](O)[C@H]1O (stereo partly drawn) [D-galactose]

Source: PMC4607264 (Developmental and comparative immunology, 2014)
